Measurements as given in ChEMBL document CHEMBL3608246, “Novel benzidine and diaminofluorene prolinamide derivatives as potent hepatitis C virus NS5A inhibitors” (Eur J Med Chem, 2015).
The source made the active and inactive calls. The calls are words filed in the database; no cut-off is given here.

Columns and labels:
[1] = Oral bioavailability in Sprague-Dawley rat at 10 mg/kg by LC/MS/MS method; assay type: ADME, organism-based; details: in vivo
Outline: (§1)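 Sprague-Dawley rats, 2 male and 1 female per compound per route, parallel design. Vehicle 5% DMSO, 10% solutol, 85% HPBCD; IV 5 mg/kg bolus via tail vein, oral 10 mg/kg. Blood into K2-EDTA tubes at several time points, centrifuged, plasma analysed by LC/MS/MS; non-compartmental analysis.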

Cytochrome P450 1A2 = target: T1, Cytochrome P450 1A2 (Homo sapiens, UniProt P05177); assay: Inhibition of human CYP1A2 by luminometry; assay type: ADME
T1 sequence (P05177 whole entry): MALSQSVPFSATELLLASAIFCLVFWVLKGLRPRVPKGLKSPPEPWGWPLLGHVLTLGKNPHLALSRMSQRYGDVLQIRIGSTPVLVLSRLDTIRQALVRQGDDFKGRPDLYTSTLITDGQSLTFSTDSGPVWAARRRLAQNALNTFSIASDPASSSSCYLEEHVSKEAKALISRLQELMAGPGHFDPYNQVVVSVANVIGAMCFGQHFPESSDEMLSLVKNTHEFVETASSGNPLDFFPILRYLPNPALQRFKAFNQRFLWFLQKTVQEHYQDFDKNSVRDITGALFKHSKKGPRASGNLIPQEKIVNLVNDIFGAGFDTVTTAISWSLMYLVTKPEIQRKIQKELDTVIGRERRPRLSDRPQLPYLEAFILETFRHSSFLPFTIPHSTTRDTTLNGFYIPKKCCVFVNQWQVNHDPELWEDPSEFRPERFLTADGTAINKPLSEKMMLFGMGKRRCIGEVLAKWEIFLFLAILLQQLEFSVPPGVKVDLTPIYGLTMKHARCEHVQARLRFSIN
Outline: (§2)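 Human CYP1A2, 2C9, 2C19, 2D6 and 3A4 inhibition by P450-Glo luminescent assay per kit protocol; compounds at 100, 50, 10, 5, 1, 0.1 and 0.01 µM; luminometer read-out.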

Cytochrome P450 2C19 = Cytochrome P450 2C19 (Homo sapiens, UniProt P33261); assay: Inhibition of human CYP2C19 by luminometry; assay type: ADME; outline: as §2
hERG (KCNH2) = hERG (KCNH2) (Homo sapiens, UniProt Q12809); assay: Inhibition of human ERG at 10 uM by fluorescence polarization assay based ligand binding assay
[2] = Stability in human liver microsomes assessed as compound remaining at 1 uM after 0.5 hrs by LC-MS/MS method; assay type: ADME; details: read-out: Stability
Outline: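 Pooled human liver microsomal fraction with β-NADPH, compound at 1 µM, incubated over 30 min; remaining compound in supernatant quantified by LC-MS/MS.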

[3] = Half life in Sprague-Dawley rat at 10 mg/kg, po by LC/MS/MS method; assay type: ADME, organism-based; details: in vivo; outline: as §1
Hepatitis C virus [4] = assay: Antiviral activity against HCV genotype 2a JFH5a infected in human Huh7.5.1 cells transfected with JFH5a-Rluc-ad34 assessed as reduction in virus proliferation by luciferase reporter gene assay; assay type: functional, cell-based, Hepacivirus hominis, Huh-7
Cytochrome P450 2D6 = Cytochrome P450 2D6 (Homo sapiens, UniProt P10635); assay: Inhibition of human CYP2D6 by luminometry; assay type: ADME; outline: as §2
[5] = Half life in Sprague-Dawley rat at 5 mg/kg, iv by LC/MS/MS method; assay type: ADME, organism-based; details: in vivo; outline: as §1
Cytochrome P450 2C9 = Cytochrome P450 2C9 (Homo sapiens, UniProt P11712); assay: Inhibition of human CYP2C9 by luminometry; assay type: ADME; outline: as §2
Cytochrome P450 3A4 = Cytochrome P450 3A4 (Homo sapiens, UniProt P08684); assay: Inhibition of human CYP3A4 by luminometry; assay type: ADME; outline: as §2
Hepatitis C virus [6] = assay: Antiviral activity against HCV genotype 1b NK/R2AN infected in human Huh7.5.1 cells assessed as reduction in virus replication by luciferase reporter gene assay; assay type: functional, organism-based, Hepacivirus hominis, subtype 1b NK/R2AN, Huh-7
[7] = Cytotoxicity against human Huh7.5.1 cells; assay type: cell-based, Huh-7
Hepatitis C virus [8] = assay: Antiviral activity against HCV genotype 1b NK/R2AN infected in human Huh7.5.1 cells expressing NS5A L31V mutant assessed as reduction in virus replication at 100 pM to 1 uM by luciferase reporter gene assay; assay type: functional, organism-based; details: Hepacivirus hominis, subtype 1b NK/R2AN, Huh-7
Outline: (§3)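 Daclatasvir-resistant NS5A mutant RNAs were transcribed in vitro and electroporated into Huh7.5.1 cells grown in 12-well plates. At 4 h post-transfection, medium was replaced with DMEM containing serially diluted compounds. Cells were harvested 3 days later and Renilla luciferase activity was measured and normalized to mock-treated cells.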

Hepatitis C virus [9] = assay: Antiviral activity against HCV genotype 1b NK/R2AN infected in human Huh7.5.1 cells expressing NS5A Y93H mutant assessed as reduction in virus replication at 100 pM to 1 uM by luciferase reporter gene assay; assay type: functional, organism-based; details: Hepacivirus hominis, subtype 1b NK/R2AN, Huh-7; outline: as §3
Hepatitis C virus [10] = assay: Antiviral activity against HCV genotype 1b NK/R2AN infected in human Huh7.5.1 cells assessed as reduction in virus replication in presence of 123 nM NS5B polymerase inhibitor sofosbuvir by luciferase reporter gene assay; assay type: functional, organism-based; details: Hepacivirus hominis; subtype 1b NK/R2AN; Huh-7
[11] = Stability in rat plasma assessed as compound remaining at 100 uM after 1 hr by LC-MS/MS method; assay type: ADME, cell-free; details: read-out: Stability
Outline: (§4)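 Rat plasma pre-warmed 5 min at 37 °C, mixed with test compound from 100 µM stock (3 into 297 parts), incubated at 37 °C; sampled at 0, 15, 30, 60, 120 min, acetonitrile-precipitated, centrifuged 10 min, supernatant analysed by LC-MS/MS.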

[12] = Stability in rat plasma assessed as compound remaining t 100 uM after 0.5 hrs by LC-MS/MS method; assay type: ADME, cell-free; details: read-out: Stability; outline: as §4
[13] = Stability in rat plasma assessed as compound remaining at 100 uM after 2 hrs by LC-MS/MS method; assay type: ADME, cell-free; details: read-out: Stability; outline: as §4
Salmonella typhimurium [14] = assay: Genotoxicity in Salmonella typhimurium TA98 assessed as induction of revertant colonies at 1 ug/plate in absence of S9 mix by Ames test relative untreated control; assay type: toxicity, organism-based; details: salmonella enterica subsp. enterica serovar typhimurium
Vero = assay: Cytotoxicity against African green monkey Vero cells by WST dye based CCK8 assay; assay type: cell-based; details: Chlorocebus sabaeus
Outline: (§5)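 CCK-8 survival assay: WST-8 tetrazolium reduced by cellular dehydrogenases to orange formazan, giving living-cell count; compounds tested up to 100 µM maximum.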

[15] = Cytotoxicity against CHOK1 cells by WST dye based CCK8 assay; assay type: cell-based; details: Cricetulus griseus, CHO-K1; outline: as §5
Salmonella typhimurium [16] = assay: Genotoxicity in Salmonella typhimurium TA100 assessed as induction of revertant colonies at 200 ug/plate in presence of S9 mix by Ames test relative untreated control; assay type: toxicity, organism-based; details: salmonella enterica subsp. enterica serovar typhimurium
Outline: (§6)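 Ames test, Maron's method, histidine-requiring S. typhimurium TA98 and TA100, with and without S-9 mix; 200 µg/plate, vehicle and positive controls. Revertant colonies counted in triplicate (mean ± SD, n = 3); factor = treated/vehicle-control colonies; positive if ≥2-fold over vehicle.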

[17] = Cytotoxicity against mouse NIH/3T3 cells by WST dye based CCK8 assay; assay type: cell-based; details: NIH3T3; outline: as §5
HFL1 = assay: Cytotoxicity against human HFL1 cells by WST dye based CCK8 assay; assay type: cell-based; outline: as §5
Salmonella typhimurium [18] = assay: Genotoxicity in Salmonella typhimurium TA98 assessed as induction of revertant colonies at 200 ug/plate in presence of S9 mix by Ames test relative untreated control; assay type: toxicity, organism-based; details: salmonella enterica subsp. enterica serovar typhimurium; outline: as §6
Salmonella typhimurium [19] = assay: Genotoxicity in Salmonella typhimurium TA100 assessed as induction of revertant colonies at 200 ug/plate in absence of S9 mix by Ames test relative untreated control; assay type: toxicity, organism-based; details: salmonella enterica subsp. enterica serovar typhimurium; outline: as §6
Salmonella typhimurium [20] = assay: Genotoxicity in Salmonella typhimurium TA98 assessed as induction of revertant colonies at 200 ug/plate in absence of S9 mix by Ames test relative untreated control; assay type: toxicity, organism-based; details: salmonella enterica subsp. enterica serovar typhimurium; outline: as §6
L929 = assay: Cytotoxicity against mouse L929 cells by WST dye based CCK8 assay; assay type: cell-based; outline: as §5
[21] = Hepatitis C virus, genotype 2a JFH5a, Huh-7
[22] = Hepatitis C virus, subtype 1b NK/R2AN, Huh-7

Chain of Cytochrome P450 3A4 (P08684 whole entry): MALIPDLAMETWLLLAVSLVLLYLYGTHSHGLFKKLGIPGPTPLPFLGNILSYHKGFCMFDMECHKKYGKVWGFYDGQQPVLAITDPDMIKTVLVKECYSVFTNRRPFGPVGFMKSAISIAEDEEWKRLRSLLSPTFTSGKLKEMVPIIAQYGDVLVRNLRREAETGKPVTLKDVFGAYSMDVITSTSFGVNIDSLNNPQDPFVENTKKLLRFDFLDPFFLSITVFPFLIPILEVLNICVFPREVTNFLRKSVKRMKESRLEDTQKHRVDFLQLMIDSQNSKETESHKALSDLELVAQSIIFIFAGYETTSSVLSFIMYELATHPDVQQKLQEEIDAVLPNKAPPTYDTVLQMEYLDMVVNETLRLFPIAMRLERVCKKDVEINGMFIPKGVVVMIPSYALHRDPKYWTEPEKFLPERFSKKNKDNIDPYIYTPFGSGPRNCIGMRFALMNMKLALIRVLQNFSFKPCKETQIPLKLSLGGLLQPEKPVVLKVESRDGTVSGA
Chain of Cytochrome P450 2C9 (P11712 whole entry): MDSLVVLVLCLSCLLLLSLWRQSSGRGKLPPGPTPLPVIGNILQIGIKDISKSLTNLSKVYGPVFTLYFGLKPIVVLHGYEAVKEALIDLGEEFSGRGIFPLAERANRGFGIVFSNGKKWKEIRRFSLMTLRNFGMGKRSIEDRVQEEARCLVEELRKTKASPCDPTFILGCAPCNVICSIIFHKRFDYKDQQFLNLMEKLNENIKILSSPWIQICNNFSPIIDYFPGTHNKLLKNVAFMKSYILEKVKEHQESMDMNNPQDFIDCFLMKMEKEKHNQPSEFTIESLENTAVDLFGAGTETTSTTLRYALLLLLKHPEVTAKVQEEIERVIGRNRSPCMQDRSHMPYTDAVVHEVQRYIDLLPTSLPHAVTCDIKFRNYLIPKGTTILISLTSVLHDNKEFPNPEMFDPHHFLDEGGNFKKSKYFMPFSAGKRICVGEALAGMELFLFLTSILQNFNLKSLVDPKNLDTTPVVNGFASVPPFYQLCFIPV
Chain of Cytochrome P450 2D6 (P10635 whole entry): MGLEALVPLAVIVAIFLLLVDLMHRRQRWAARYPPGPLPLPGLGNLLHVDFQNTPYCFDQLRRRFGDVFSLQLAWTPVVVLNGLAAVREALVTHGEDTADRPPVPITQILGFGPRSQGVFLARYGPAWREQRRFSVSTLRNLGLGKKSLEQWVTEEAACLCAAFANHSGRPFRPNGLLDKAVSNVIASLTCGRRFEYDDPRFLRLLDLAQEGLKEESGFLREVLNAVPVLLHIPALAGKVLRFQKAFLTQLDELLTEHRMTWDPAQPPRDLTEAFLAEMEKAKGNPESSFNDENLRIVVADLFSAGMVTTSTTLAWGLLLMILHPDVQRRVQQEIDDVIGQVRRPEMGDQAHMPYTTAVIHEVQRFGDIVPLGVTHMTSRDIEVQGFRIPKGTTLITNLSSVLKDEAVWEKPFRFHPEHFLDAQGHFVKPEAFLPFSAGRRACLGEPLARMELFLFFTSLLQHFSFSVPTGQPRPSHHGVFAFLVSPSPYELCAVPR
Chain of Cytochrome P450 2C19 (P33261 whole entry): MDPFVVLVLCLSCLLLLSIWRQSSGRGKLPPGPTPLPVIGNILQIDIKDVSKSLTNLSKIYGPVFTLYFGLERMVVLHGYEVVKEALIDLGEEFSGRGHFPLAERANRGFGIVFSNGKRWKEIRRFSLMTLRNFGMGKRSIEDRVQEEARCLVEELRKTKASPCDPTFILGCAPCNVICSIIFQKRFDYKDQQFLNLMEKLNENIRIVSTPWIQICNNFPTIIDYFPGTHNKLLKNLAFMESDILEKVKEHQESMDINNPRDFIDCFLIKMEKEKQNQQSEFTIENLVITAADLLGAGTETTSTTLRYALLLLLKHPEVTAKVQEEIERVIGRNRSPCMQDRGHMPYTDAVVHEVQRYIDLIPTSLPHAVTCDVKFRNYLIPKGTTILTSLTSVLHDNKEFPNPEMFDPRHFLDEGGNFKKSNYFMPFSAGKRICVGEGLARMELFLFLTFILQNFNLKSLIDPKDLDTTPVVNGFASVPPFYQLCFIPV
Chain of hERG (KCNH2) (Q12809 whole entry): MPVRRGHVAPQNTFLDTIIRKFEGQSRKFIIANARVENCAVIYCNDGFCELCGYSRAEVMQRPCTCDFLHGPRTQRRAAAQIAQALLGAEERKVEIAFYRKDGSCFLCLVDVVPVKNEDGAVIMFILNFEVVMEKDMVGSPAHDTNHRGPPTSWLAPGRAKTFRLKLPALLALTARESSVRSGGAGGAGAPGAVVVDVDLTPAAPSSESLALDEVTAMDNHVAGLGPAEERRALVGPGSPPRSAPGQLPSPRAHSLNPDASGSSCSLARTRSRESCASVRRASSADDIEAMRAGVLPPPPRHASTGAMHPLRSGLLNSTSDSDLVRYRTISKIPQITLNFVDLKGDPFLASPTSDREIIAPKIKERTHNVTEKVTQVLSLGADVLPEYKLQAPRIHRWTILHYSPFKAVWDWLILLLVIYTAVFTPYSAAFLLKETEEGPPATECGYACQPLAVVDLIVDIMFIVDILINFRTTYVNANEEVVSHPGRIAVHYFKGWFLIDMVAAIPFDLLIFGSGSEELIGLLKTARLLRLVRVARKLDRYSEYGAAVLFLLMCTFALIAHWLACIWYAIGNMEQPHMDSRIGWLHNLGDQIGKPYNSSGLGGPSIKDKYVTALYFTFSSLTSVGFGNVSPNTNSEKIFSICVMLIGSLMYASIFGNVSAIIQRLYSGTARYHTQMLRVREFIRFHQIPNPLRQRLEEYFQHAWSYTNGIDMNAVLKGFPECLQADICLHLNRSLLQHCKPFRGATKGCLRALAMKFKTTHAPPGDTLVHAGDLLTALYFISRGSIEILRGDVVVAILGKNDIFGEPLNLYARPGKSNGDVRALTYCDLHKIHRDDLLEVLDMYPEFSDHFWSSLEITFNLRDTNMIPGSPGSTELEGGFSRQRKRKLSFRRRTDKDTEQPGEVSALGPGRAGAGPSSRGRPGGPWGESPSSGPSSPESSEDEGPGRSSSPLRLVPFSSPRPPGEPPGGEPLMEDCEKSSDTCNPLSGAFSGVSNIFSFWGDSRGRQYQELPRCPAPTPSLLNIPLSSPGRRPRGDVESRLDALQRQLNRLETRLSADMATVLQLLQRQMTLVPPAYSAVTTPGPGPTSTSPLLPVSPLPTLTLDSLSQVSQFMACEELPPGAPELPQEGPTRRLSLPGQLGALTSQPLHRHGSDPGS

| SMILES | bioavailability [1] [%] | EC50 (Cytochrome P450 1A2) [nM] | EC50 (Cytochrome P450 2C19) [nM] | inhibition at 10 µM (hERG (KCNH2)) [%] | remaining at 0.5 h, 1 µM [2] [%] | half-life [3] [h] | EC50 (Hepatitis C virus [4]; [21]) [nM] | EC50 (Cytochrome P450 2D6) [nM] | half-life [5] [h] | EC50 (Cytochrome P450 2C9) [nM] | EC50 (Cytochrome P450 3A4) [nM] | EC50 (Hepatitis C virus [6]; [22]) [nM] | CC50 [7] [nM] | remaining at 1 h, 100 µM [11] [%] | remaining at 0.5 h, 100 µM [12] [%] | remaining at 2 h, 100 µM [13] [%] | also measured |
| --- | --- | --- | --- | --- | --- | --- | --- | --- | --- | --- | --- | --- | --- | --- | --- | --- | --- |
| COC(=O)N[C@@H](C(=O)N1CCC[C@H]1C(=O)Nc1ccc2c(c1)C(C)(C)c1cc(NC(=O)[C@@H]3CCCN3C(=O)[C@H](NC(=O)OC)c3ccccc3)ccc1-2)c1ccccc1 | 13.8 | > 100000 | 2940 | 25.7 | 95 | 4.45 | 0.02 | > 100000 | 1.62 | 269 | 1030 | 0.004 | > 25000 |  |  |  |  |
| COC(=O)N[C@H](C(=O)N1CCC[C@H]1c1ncc(-c2ccc(-c3ccc(-c4cnc([C@@H]5CCCN5C(=O)[C@@H](NC(=O)OC)C(C)C)[nH]4)cc3)cc2)[nH]1)C(C)C |  |  |  |  |  |  |  |  |  |  |  |  |  |  |  |  | inhibition (Hepatitis C virus [8]): Active; inhibition (Hepatitis C virus [9]): Active |
| COC(=O)N[C@@H](C(=O)N1CCC[C@H]1C(=O)Nc1ccc(-c2ccc(NC(=O)[C@@H]3CCCN3C(=O)[C@H](NC(=O)OC)c3ccccc3)cc2C(F)(F)F)c(C(F)(F)F)c1)c1ccccc1 (stereo in doubt; form 1) [listing 1 of 2 here] |  |  |  |  |  |  |  |  |  |  |  |  |  |  |  |  | Activity (Hepatitis C virus [10]): Active |
| COC(=O)N[C@@H](C(=O)N1CCC[C@H]1C(=O)Nc1ccc(-c2ccc(NC(=O)[C@@H]3CCCN3C(=O)[C@H](NC(=O)OC)c3ccccc3)cc2C(F)(F)F)c(C(F)(F)F)c1)c1ccccc1 (stereo in doubt; form 1) [listing 2 of 2 here] | 11.7 | 78800 | 4640 | 7.98 | 79 | 3.8 |  | > 100000 | 2.9 | 660 | 4640 |  |  | 99 | 93 | 99 | EC50 (Hepatitis C virus [4]; huh-7): 0.025 nM; EC50 (Hepatitis C virus [6]; huh-7): 0.0025 nM |
| COC(=O)N[C@@H](C(=O)N1CCC[C@H]1C(=O)Nc1ccc(-c2ccc(NC(=O)[C@@H]3CCCN3C(=O)[C@H](NC(=O)OC)c3ccccc3)cc2F)c(F)c1)c1ccccc1 | 3.12 | > 100000 | 724 | < 1 | 97 | 2.34 | 0.16 | 4940 | 0.88 | 87.7 | 2460 | 0.005 | > 25000 | 61 | 65 | 63 |  |
| O=[N+]([O-])c1ccc2c(c1)Cc1ccccc1-2 [2-NITROFLUORENE] |  |  |  |  |  |  |  |  |  |  |  |  |  |  |  |  | fold change (FC) (Salmonella typhimurium [14]): 10.2 |
| COC(=O)N[C@@H](C(=O)N1CCC[C@H]1C(=O)Nc1ccc2c(c1)C(F)(F)c1cc(NC(=O)[C@@H]3CCCN3C(=O)[C@H](NC(=O)OC)c3ccccc3)ccc1-2)c1ccccc1 | 7.6 | > 100000 | 13900 | 39.1 | 92 | 1.68 | 0.059 | > 100000 | 0.9 | 277 | 976 | 0.003 | > 25000 |  |  |  | IC50 (Vero): > 100000 nM; IC50 [15]: > 100000 nM; fold change (FC) (Salmonella typhimurium [16]): 0.9; IC50 [17]: > 100000 nM; IC50 (HFL1): > 100000 nM; fold change (FC) (Salmonella typhimurium [18]): 1.1; fold change (FC) (Salmonella typhimurium [19]): 0.9; inhibition (Hepatitis C virus [8]): Active; inhibition (Hepatitis C virus [9]): Active; fold change (FC) (Salmonella typhimurium [20]): 1.3; IC50 (L929): > 100000 nM |
| COC(=O)N[C@@H](C(=O)N1CCC[C@H]1C(=O)Nc1ccc(-c2ccc(NC(=O)[C@@H]3CCCN3C(=O)[C@H](NC(=O)OC)c3ccccc3)cc2Cl)c(Cl)c1)c1ccccc1 | 4.99 | 23900 | 1040 | 5.8 | 96 | 6.37 | 0.01 | 41200 | 1.55 | 116 | 3990 | 0.007 | > 25000 | 75 | 72 | 70 |  |
